Screening data: PubChem, several laboratories
The list is not random: actives were taken first. Their share in the collection is about 1.2%.
SUMO HTRF inh = inhibitors of in vitro SUMOylation cascade, primary screen, biochemical, HTRF, uHTS; HTRF SUMOylation assay, SAE1/SAE2 + UBC9; 0.36% of 290,000 active; inhibition, % at 35 µM; AID 2006, 2009; in the data active = inhibition above about 50%, passing the limit was not always enough
Target sequence (P63279 whole entry, looked up): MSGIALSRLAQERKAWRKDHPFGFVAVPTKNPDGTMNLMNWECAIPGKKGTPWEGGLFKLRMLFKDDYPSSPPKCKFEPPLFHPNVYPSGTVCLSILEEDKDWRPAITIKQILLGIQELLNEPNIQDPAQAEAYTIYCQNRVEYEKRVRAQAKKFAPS
Fh CTSL1 inh = Fasciola hepatica cathepsin L1 inhibitors, primary screen, counter-screen for PFM18AAP inhibitor project, biochemical, QFRET, fluorogenic peptide substrate; recombinant F. hepatica cathepsin L1, Z-Leu-Arg-MCA fluorescence; inhibition, % at 5.96 µM; 0.49% of 300,000 active; AID 1906, 2009;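 active = inhibition above the mean of all tested compounds plus 3 SD, set per screening campaign, cut at about 17% in these data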
TDP2 inh = human TDP2 enzyme inhibitors, primary screen, biochemical, epi absorbance, recombinant enzyme | 0.34% of 370,000 active | AID 720702, 2013 | T5PNP hydrolysis, p-nitrophenol absorbance 415 nm | Tyrosyl-DNA phosphodiesterase 2 (Homo sapiens), O95551 | inhibition, % at 12.8 µM;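 active = inhibition above the mean of all tested compounds plus 3 SD, set per campaign, cut at about 25% in these data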
Target sequence (O95551 whole entry, looked up): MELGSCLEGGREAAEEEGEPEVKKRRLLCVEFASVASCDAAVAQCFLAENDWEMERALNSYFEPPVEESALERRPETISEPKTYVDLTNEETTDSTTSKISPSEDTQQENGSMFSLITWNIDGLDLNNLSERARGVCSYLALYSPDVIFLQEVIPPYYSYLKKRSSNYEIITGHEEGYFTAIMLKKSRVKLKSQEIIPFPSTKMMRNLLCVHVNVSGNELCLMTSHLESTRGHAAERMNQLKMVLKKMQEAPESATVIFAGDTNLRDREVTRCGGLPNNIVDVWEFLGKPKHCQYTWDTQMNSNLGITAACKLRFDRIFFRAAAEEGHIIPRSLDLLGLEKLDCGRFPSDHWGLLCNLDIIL
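Test system: human TDP2 enzyme; Input: 120 nM TDP2 per well; Buffer or medium: Mg2+-containing Tris-HCl buffer, pH 7.5; Reagent: 5 mM T5PNP; Dosing: 12.8 µM single point, 1% DMSO; Incubation: reaction 2 h, 37 °C; Detection: p-Nitrophenol epi absorbance; Read-out: % inhibition relative to enzyme-containing and enzyme-free wells; Replicates: single well per compound.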
NSD2 inh = NSD2 histone methyltransferase inhibitors, primary screen, biochemical, AlphaScreen, single concentration, set 2; Histone-lysine N-methyltransferase NSD2 (Homo sapiens), O96028; NSD2 peptide methylation, 120 min; inhibition, % at 12.5 µM; 0.54% of 310,000 active; AID 743445, 2014; in the data active = inhibition above about 50%
Alpha artifact = AlphaScreen signal interference with preloaded methylated product, dose response, artefact control for NSD2 inhibitor project, biochemical, cherry-picked samples | AlphaScreen artifact counterscreen, preloaded methylated H4 peptide | shares compounds with NSD2 inh | AC35, µM (series often up to 10 µM) | 9.4% of 1,500 active; call rule not given here
Large screens that a line does not name were inactive (follow-up assays come after a bar, where shown).

Nc1cc(S(=O)(=O)O)cc2ccc(S(=O)(=O)O)cc12	NSD2 inh 102 (no result: SUMO HTRF inh, Fh CTSL1 inh) | Alpha artifact inactive
O=C1NC(NS(=O)(=O)c2ccccc2)(C(F)(F)F)C(=O)N1c1cccc(Cl)c1 (configuration not stated)	NSD2 inh 96 | Alpha artifact inactive
OC(COc1ccc2ccccc2c1Cl)CN1CCOCC1 (configuration not stated)	NSD2 inh 86 | Alpha artifact inactive
O=C(NNS(=O)(=O)c1ccc(F)cc1F)c1csc(-c2cccnc2)n1	NSD2 inh 54 | Alpha artifact inactive
CCCCc1nc2cc(C(=O)N3CCC(O)CC3)ccc2o1	NSD2 inh 66 (no result: Fh CTSL1 inh) | Alpha artifact inactive
CCCc1nc2nc(C)c(NS(=O)(=O)c3ccc(Cl)cc3)c(=O)n2[nH]1	none
CC(OC(=O)c1ccc(F)c(S(=O)(=O)N2CCOCC2)c1)C(=O)NC1CCCC1 (configuration not stated)	none (no result: SUMO HTRF inh, Fh CTSL1 inh)
O=[N+]([O-])c1ccccc1-c1ccc(C(=S)N2CCCC2)o1	NSD2 inh 65 | Alpha artifact inactive
CCCCc1ccc(S(=O)(=O)NC(=O)C2(C)CCN2C(=O)CCc2cccs2)cc1 (configuration not stated)	none (no result: SUMO HTRF inh, Fh CTSL1 inh)
Cc1cc(C)c(NC(=S)N(C)C)cc1C	NSD2 inh 56 | Alpha artifact inactive
C=CCOc1ccc(C[C@H](N)C(=O)NC[C@H]2O[C@@H](n3cc(C)c(=O)[nH]c3=O)C[C@@H]2O)cc1	none (no result: SUMO HTRF inh, Fh CTSL1 inh, NSD2 inh)
Cc1ccnc(-n2c(CCN3C(=O)c4ccccc4C3=O)nc3ccccc3c2=O)c1	NSD2 inh 52 | Alpha artifact inactive
CCOc1c(O)ccc(/C=C2\SC(=S)NC2=O)c1[N+](=O)[O-]	SUMO HTRF inh 50, NSD2 inh 53 | Alpha artifact inactive
Cc1ccc(NC(=O)CCC(=O)OCC(F)(F)C(F)F)cc1	NSD2 inh 121 | Alpha artifact inactive
Cc1cc(C)c(Nc2cc(S(=O)(=O)O)c(N)c3c2C(=O)c2ccccc2C3=O)c(C)c1	NSD2 inh 145 | Alpha artifact 6.2µM
Cc1ccc(C)c(NC(=S)N(C)C)c1	none
COc1ccc(/C(C)=N/NC(=S)NCCc2ccccc2)c(O)c1	none
NC(=O)COC(=O)c1cccc(S(=O)(=O)N2CCN(c3ccc(F)cc3)CC2)c1	none
Fc1cccc(Cc2c(-c3ccco3)nc3c4ccccc4ccn23)c1	none (no result: SUMO HTRF inh, Fh CTSL1 inh, NSD2 inh)
O=C(CO)c1c[nH]c2ccccc12	none (no result: SUMO HTRF inh, Fh CTSL1 inh, NSD2 inh)
O=C(COc1ccc(S(=O)(=O)N2CCCC2)cc1)Nc1ccc(F)cc1	NSD2 inh 68 | Alpha artifact inactive
OC(c1ccccc1)(c1ccccc1)C1CCN(CCCOc2ccc(C(F)(F)F)cc2)CC1	none (no result: SUMO HTRF inh, Fh CTSL1 inh, NSD2 inh)
COc1ccccc1/C=N/Nc1cc(N(C)C)nc(N(C)C)n1	NSD2 inh 100 (no result: SUMO HTRF inh) | Alpha artifact inactive
CC(C)=NOCC(=O)Nn1c(COc2c(C)cccc2C)nc2ccccc2c1=O	NSD2 inh 57 | Alpha artifact inactive
CN(C)c1cc(N/N=C\c2ccccc2)nc(N(C)C)n1	NSD2 inh 103 (no result: SUMO HTRF inh) | Alpha artifact inactive
CN(C)S(=O)(=O)c1ccc(Cl)c(C(=O)OCC(=O)c2ccco2)c1	NSD2 inh 55 (no result: SUMO HTRF inh, Fh CTSL1 inh) | Alpha artifact inactive
Cc1cc2ccccn2c1C(=O)c1ccc([N+](=O)[O-])o1	NSD2 inh 61 | Alpha artifact inactive
COc1ccc(-c2ccc3c(n2)CCCN3S(=O)(=O)c2ccc(OC)cc2)cc1	none (no result: SUMO HTRF inh, Fh CTSL1 inh, NSD2 inh)
O=C(O)c1cccc(-n2cccc2/C=C2/NC(=O)N(c3ccc(Cl)cc3)C2=O)c1	SUMO HTRF inh 90, NSD2 inh 141 (no result: Fh CTSL1 inh) | Alpha artifact 2.1µM
CC(=O)N1CCN(c2ccccc2NC(=O)c2ccc3ccccc3c2)CC1	NSD2 inh 53 | Alpha artifact inactive
COc1cc(CN2C[C@@H](CO)O[C@@H](n3cnc4c(NCC(C)C)ncnc43)C2)cc(OC)c1OC	none (no result: SUMO HTRF inh, Fh CTSL1 inh)
Cc1cccc(N(Cc2ccccc2)C(=O)c2cc(S(=O)(=O)N3CCOCC3)ccc2Cl)c1	none (no result: SUMO HTRF inh)
Cn1c(=O)c2c(nc(CN3CCC(C(N)=O)CC3)n2Cc2ccccc2Cl)n(C)c1=O	NSD2 inh 65 | Alpha artifact inactive
CCCCN(C)c1c(C)nc2ccc(C(=O)NCc3cccs3)cn12	none (no result: SUMO HTRF inh, Fh CTSL1 inh)
Cc1cccc(N=C2NC(=O)/C(=C/c3cccn3C)S2)c1C	none
Cc1nc(COC(=O)c2ccc(CO)cc2)cs1	none
COCCNC(=O)C1(C)CCCN(Cc2ccc(-n3ccnc3)cc2)C1 (configuration not stated)	none (no result: SUMO HTRF inh, Fh CTSL1 inh)
O=C(O)c1cc(-c2ccco2)nn1-c1cccc(Cl)c1	none
O=C(CN1C(=O)NC2(CCCCCC2)C1=O)NCCc1ccc(F)cc1	none (no result: SUMO HTRF inh, Fh CTSL1 inh)
COc1ccccc1CC(=O)Nc1ncc(C)s1	none
CCOc1ccc(CCNC(=O)C2CC(=O)N(CCc3ccccc3)C2)cc1OCC (configuration not stated)	none
Cc1ccc(-c2cc(C(=O)N/N=C/c3ccccc3)n[nH]2)o1	NSD2 inh 122 | Alpha artifact inactive
COc1ccc(CC(=O)NN2C(=O)c3ccccc3C2=O)cc1	none
Cc1onc(-c2ccc(Cl)cc2)c1-c1ccn(S(=O)(=O)c2cccc(Cl)c2)n1	none (no result: SUMO HTRF inh, Fh CTSL1 inh, NSD2 inh)
O=C(CN1C(=O)S/C(=C/c2cccn2-c2ccc(O)cc2)C1=O)N1CCCC1	none
CC1CCN(CC(=O)N2c3ccccc3CC2C)CC1 (configuration not stated)	none
Oc1ccc(CNc2ccccc2C(F)(F)F)c2cccnc12	none (no result: SUMO HTRF inh, Fh CTSL1 inh, NSD2 inh)
O=c1oc2ccc3ccccc3c2cc1-c1nnc(-c2ccccc2)o1	none
O=C(Nc1ccc(Br)cc1)c1ccc(-n2cnnn2)cc1	NSD2 inh 105 | Alpha artifact inactive
CC1=NOC(=O)/C1=C\c1ccc(-c2ccc(Cl)c(C(=O)O)c2)o1	NSD2 inh 84 (no result: Fh CTSL1 inh) | Alpha artifact inactive
CC1=NN(c2ccccc2)C(=O)C1N=Nc1ccccc1 (configuration not stated)	none
O=C(/C=C/c1ccco1)Nc1scc(-c2ccccc2)c1C(=O)O	NSD2 inh 103 | Alpha artifact inactive
CS(=O)(=O)N(CC(=O)NCc1ccc2c(c1)OCO2)c1cccc(Cl)c1	NSD2 inh 106 | Alpha artifact inactive
COc1ccc(C=O)c(-c2c(-c3ccccc3OC)sc3ccccc23)c1	none (no result: SUMO HTRF inh, Fh CTSL1 inh, NSD2 inh)
Cc1ccccc1N=C1NC(=O)/C(=C/c2cccn2-c2cccc(C(=O)O)c2)S1	NSD2 inh 80 (no result: Fh CTSL1 inh) | Alpha artifact inactive
Cc1cc(C)c(NC(=O)COC(=O)c2cccc3c2C(=O)c2ccccc2C3=O)c(C)c1	none
O=C(Nc1ccccc1C(=O)O)c1cncc(Br)c1	NSD2 inh 68 | Alpha artifact inactive
COc1ccc(CNC(=O)CCCn2nc(C)c([N+](=O)[O-])c2C)cc1OC	NSD2 inh 86 | Alpha artifact inactive
